The text below walks through data of ChEMBL document CHEMBL1140894, “Non-vanillyl resiniferatoxin analogues as potent and metabolically stable transient receptor potential vanilloid 1 agonists” (Bioorg Med Chem, 2009).

For series [1], the target named is T1, Transient receptor potential cation channel subfamily V member 1 (Rattus norvegicus, UniProt O35433). The series can be described thus: Agonist activity at rat TRPV1 receptor expressed in CHO cells assessed as calcium uptake. Format: functional, cell-based.
T1 sequence (O35433 whole entry): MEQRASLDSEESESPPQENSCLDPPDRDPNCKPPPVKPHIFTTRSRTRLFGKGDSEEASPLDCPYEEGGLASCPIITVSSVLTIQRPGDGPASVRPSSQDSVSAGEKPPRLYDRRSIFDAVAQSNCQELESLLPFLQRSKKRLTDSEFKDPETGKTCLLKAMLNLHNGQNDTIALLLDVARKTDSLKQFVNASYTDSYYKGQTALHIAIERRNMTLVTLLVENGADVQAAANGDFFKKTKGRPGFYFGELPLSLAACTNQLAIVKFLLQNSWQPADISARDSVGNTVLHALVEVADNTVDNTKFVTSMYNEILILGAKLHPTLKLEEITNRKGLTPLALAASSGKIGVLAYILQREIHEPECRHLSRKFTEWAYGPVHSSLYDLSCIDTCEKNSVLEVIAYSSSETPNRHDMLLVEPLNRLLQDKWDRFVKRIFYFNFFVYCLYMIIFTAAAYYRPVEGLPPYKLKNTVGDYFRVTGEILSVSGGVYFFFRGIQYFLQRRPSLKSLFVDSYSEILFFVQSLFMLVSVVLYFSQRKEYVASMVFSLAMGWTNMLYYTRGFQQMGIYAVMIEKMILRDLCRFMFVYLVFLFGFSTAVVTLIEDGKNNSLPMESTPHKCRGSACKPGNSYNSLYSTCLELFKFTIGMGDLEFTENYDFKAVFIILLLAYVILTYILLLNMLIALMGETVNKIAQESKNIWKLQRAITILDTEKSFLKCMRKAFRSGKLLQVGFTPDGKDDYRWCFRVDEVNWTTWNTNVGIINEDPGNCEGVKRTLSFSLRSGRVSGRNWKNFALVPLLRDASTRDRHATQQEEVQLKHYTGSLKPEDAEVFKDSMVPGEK
The nature of series [2]: Metabolic stability in Sprague-Dawley rat liver microsomes at 10 ug/mL after 60 mins by HPLC. It counts as ADME, Microsome. Particulars: read-out: Stability.
Series [3] can be described thus: Metabolic stability in Sprague-Dawley rat plasma at 10 ug/mL after 240 mins by HPLC. It counts as ADME, cell-free. Particulars: read-out: Stability. Put shortly: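 Compound added to pre-warmed rat plasma to a final 10 μg/mL and incubated 240 min. Stopped with methanol at 0 and 240 min and quantified by LC-MS. Expressed as percent of initial concentration remaining.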

Series [4] deals with T1, Transient receptor potential cation channel subfamily V member 1. The series can be described thus: Displacement of [3H]RTX form rat TRPV1 receptor expressed in CHO/VR1 cell system. Format: cell-based. For orientation: Loss of bound radioactivity is the signal in a displacement assay; it reports binding, not function.
The target in series [5] is Transient receptor potential cation channel subfamily V member 1 (Rattus norvegicus) (UniProt O35433). Put plainly: Activity at rat TRPV1 receptor expressed in CHO cells assessed as changes in intracellular calcium levels at 75 pM by calcium imaging. It counts as cell-based.
Chain of Transient receptor potential cation channel subfamily V member 1 (Rattus norvegicus) (O35433 whole entry): as above
Series [6] has the same target. The series can be described thus: Agonist activity at rat TRPV1 receptor expressed in CHO cells assessed as calcium uptake relative to capsaicin. It counts as functional, cell-based.

The source made the active and inactive calls. No cut-off for these calls is given here.

A word on the EC50: it is the concentration that produces a half-maximal response. A word on the Ki: it is a measure of affinity in units of concentration, obtained from inhibition or displacement. Higher therefore signals a looser hold on the target. For `C=C(C)[C@@]12C[C@@H](C)[C@@]34OC(Cc5ccccc5)(O[C@@H]1[C@@H]3C=C(COC(=O)Cc1ccc(NS(C)(=O)=O)c(OC)c1)C[C@]1(O)C(=O)C(C)=C[C@@H]41)O2`, in series [1], the EC50 stood at 0.106 nM. For the same compound, the remaining at 1 h, 10 ug/mL in series [2] was 81.4%. Moreover, the remaining at 4 h, 10 ug/mL in series [3] was 90.8%. The same compound came in with a Ki in series [4] of 0.228 nM.
In the case of `C=C(C)[C@]12C[C@@H](C)[C@@]34O[C@](Cc5ccccc5)(O[C@@H]1[C@@H]3C=C(COC(=O)Cc1ccc(O)c(OC)c1)C[C@]1(O)C(=O)C(C)=C[C@@H]41)O2` [RESINIFERATOXIN], in series [1], the EC50 is 0.27 nM. Further, the result in series [5] was Active. Further, the remaining at 1 h, 10 ug/mL in series [2] came out at 57.6%. The remaining at 4 h, 10 ug/mL in series [3] came to 71.7%. This compound showed a Ki in series [4] of 0.0426 nM.
In the case of `C=C(C)[C@@]12C[C@@H](C)[C@@]34OC(Cc5ccccc5)(O[C@@H]1[C@@H]3C=C(COC(=O)Cc1ccc(F)cc1)C[C@]1(O)C(=O)C(C)=C[C@@H]41)O2`, the EC50 in series [1] worked out at 3.88 nM. This compound showed a Ki in series [4] of 3.1 nM.
Turning to `C=C(C)[C@@]12C[C@@H](C)[C@@]34OC(Cc5ccccc5)(O[C@@H]1[C@@H]3C=C(COC(=O)Cc1c(F)cccc1F)C[C@]1(O)C(=O)C(C)=C[C@@H]41)O2`, the 50% effective concentration (EC50) in series [1] came to 11.3 nM. The compound further registered an inhibitory constant (Ki) in series [4] of 2.69 nM.
Consider `C=C(C)[C@@]12C[C@@H](C)[C@@]34OC(Cc5ccccc5)(O[C@@H]1[C@@H]3C=C(COC(=O)Cc1ccc(NS(C)(=O)=O)c(F)c1)C[C@]1(O)C(=O)C(C)=C[C@@H]41)O2`, for which the EC50 in series [1] worked out at 2.45 nM. In series [4], the affinity, expressed as Ki, was 0.84 nM.
In the case of `C=C(C)[C@@]12C[C@@H](C)[C@@]34OC(Cc5ccccc5)(O[C@@H]1[C@@H]3C=C(COC(=O)Cc1c(F)c(F)c(F)c(F)c1F)C[C@]1(O)C(=O)C(C)=C[C@@H]41)O2`, in series [6], the Activity was found to be 23%. Moreover, in series [4], the Ki was 135 nM.
With `C=C(C)[C@@]12C[C@@H](C)[C@@]34OC(Cc5ccccc5)(O[C@@H]1[C@@H]3C=C(COC(=O)Cc1cccc(F)c1F)C[C@]1(O)C(=O)C(C)=C[C@@H]41)O2`, the EC50 in series [1] was 9.1 nM. In series [4], this compound gave a Ki of 3.53 nM.
Regarding `C=C(C)[C@@]12C[C@@H](C)[C@@]34OC(Cc5ccccc5)(O[C@@H]1[C@@H]3C=C(COC(=O)Cc1cc(F)cc(F)c1)C[C@]1(O)C(=O)C(C)=C[C@@H]41)O2`, in series [1], the EC50 is 59 nM. Besides, the Ki in series [4] was determined as 8.3 nM.
With `C=C(C)[C@@]12C[C@@H](C)[C@@]34OC(Cc5ccccc5)(O[C@@H]1[C@@H]3C=C(COC(=O)Cc1ccccc1F)C[C@]1(O)C(=O)C(C)=C[C@@H]41)O2`, the EC50 in series [1] was determined as 4.65 nM.
On to `C=C(C)[C@@]12C[C@@H](C)[C@@]34OC(Cc5ccccc5)(O[C@@H]1[C@@H]3C=C(COC(=O)Cc1cccc(F)c1)C[C@]1(O)C(=O)C(C)=C[C@@H]41)O2`, for which the EC50 in series [1] was determined as 1.92 nM. Also, the affinity in series [4] corresponds to a Ki of 2.4 nM.
For `C=C(C)[C@@]12C[C@@H](C)[C@@]34OC(Cc5ccccc5)(O[C@@H]1[C@@H]3C=C(COC(=O)Cc1ccc(F)cc1F)C[C@]1(O)C(=O)C(C)=C[C@@H]41)O2`, the EC50 in series [1] came out at 1.8 nM. For the same compound, in series [2], the remaining at 1 h, 10 ug/mL came out at 57.9%. Besides, the remaining at 4 h, 10 ug/mL in series [3] came to 88.3%. In series [4], this compound came in with a Ki of 0.89 nM.
On to `C=C(C)[C@@]12C[C@@H](C)[C@@]34OC(Cc5ccccc5)(O[C@@H]1[C@@H]3C=C(COC(=O)Cc1cc(F)ccc1F)C[C@]1(O)C(=O)C(C)=C[C@@H]41)O2`, for which, in series [1], the EC50 is 4.21 nM. The Ki in series [4] is 0.4 nM.
The matching figures for `C=C(C)[C@@]12C[C@@H](C)[C@@]34OC(Cc5ccccc5)(O[C@@H]1[C@@H]3C=C(CNC(=O)Cc1ccc(NS(C)(=O)=O)cc1)C[C@]1(O)C(=O)C(C)=C[C@@H]41)O2`: 375 nM and 320 nM.
On the same counts, the results for `C=C(C)[C@@]12C[C@@H](C)[C@@]34OC(Cc5ccccc5)(O[C@@H]1[C@@H]3C=C(COC(=O)Cc1ccc(NS(C)(=O)=O)cc1)C[C@]1(O)C(=O)C(C)=C[C@@H]41)O2` are 1.78 nM and 6.81 nM.
The matching figures for `C=C(C)[C@@]12C[C@@H](C)[C@@]34OC(Cc5ccccc5)(O[C@@H]1[C@@H]3C=C(COC(=O)Cc1ccc(F)c(F)c1)C[C@]1(O)C(=O)C(C)=C[C@@H]41)O2`: 5.5 nM and 0.98 nM.
